Source: ChEMBL document CHEMBL5620421, “2,6-Disubstituted 7-(naphthalen-2-ylmethyl)-7H-purines as a new class of potent antitubercular agents inhibiting DprE1” (Eur J Med Chem, 2023)
In brackets after ≈: the same amount, converted by molar mass. Activity calls are given as the source filed them. The rule behind the calls is not given here.

Tests used:
Klebsiella pneumoniae = test: Antibacterial activity against ESBL positive Klebsiella pneumoniae C1914 assessed as inhibition of bacterial growth incubated for 24 to 48 hrs by microdilution broth method; format: functional, organism-based; conditions: time 24-48 hrs
Procedure, shortened: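 Clinical isolates kept at –70 °C and subcultured twice on Mueller-Hinton agar, using the second subculture. Broth microdilution in Mueller-Hinton broth at pH 7.4 with two-fold serial compound dilutions and DMSO ≤1% final. Inoculum was 10 μL of a 1.5 × 10⁸ CFU/mL suspension. Incubated at 36 °C ± 1 °C and read at 24 h and 48 h. MIC taken as 95% growth inhibition.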

[1] = Half life in human liver microsomes at 3 uM incubated for 5 to 45 min in presence of NADPH by LC-MS analysis; format: ADME, Microsome; conditions: time 5-45 min
Mycobacterium kansasii [2] = test: Antitubercular activity against Mycobacterium kansasii CNCTC My 235/80 assessed as inhibition of bacterial growth measured after 21 days of incubation by Sulas semisynthetic medium based assay; format: functional; conditions: CNCTC My 235/80, 504 h, time 21 day
Procedure, shortened: (§1)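 Micromethod in Sula's semisynthetic medium. MIC is the lowest concentration inhibiting >99% of the mycobacterial population. Isoniazid was the standard.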

Mycobacterium avium [3] = test: Antitubercular activity against Mycobacterium avium CNCTC My 330/88 assessed as inhibition of bacterial growth measured after 21 days of incubation by Sulas semisynthetic medium based assay; format: functional; conditions: CNCTC My 330/88, 504 h, time 21 day
Procedure, shortened: (§2)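 M. avium was tested by the micromethod in Sula's semisynthetic medium. Compounds in DMSO at 1000 to 0.5 μmol/L. Incubation at 37 °C, read at 14 and 21 days. MIC is the lowest concentration giving >99% growth inhibition.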

Enterococcus faecium = test: Antibacterial activity against vancomycin-resistant Enterococcus faecium assessed as inhibition of bacterial growth incubated for 24 to 48 hrs by microdilution broth method; format: functional, organism-based; conditions: time 24-48 hrs
Procedure, shortened: (§3)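 Clinical isolates, stored at −70 °C, were passaged twice on Mueller-Hinton agar. Broth microdilution in Mueller-Hinton broth, pH 7.4, with twofold serial dilutions. DMSO was at most 1% final. Inoculum 1.5 × 10⁸ CFU/mL suspension. MIC is 95% growth inhibition, read after 24 and 48 h at 36 °C.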

[4] = Intrinsic clearance in human liver microsomes at 3 uM incubated for 5 to 45 min in presence of NADPH by LC-MS analysis; format: ADME, Microsome; conditions: time 5-45 min, read-out: CLH
HepG2 [5] = test: Cytotoxicity against human HepG2 cells assessed as cell viability at 50 uM incubated for 72 hrs by MTT spectrophotometric analysis relative to control; format: functional; conditions: read-out: Activity
Procedure, shortened: (§4)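 HepG2 or rat H9c2 cells in DMEM with FBS, seeded at 10,000 cells/well. Treated 24 h later for 72 h, with 0.1% DMSO vehicle and 1% Triton X-100 as controls. MTT added (3 mg/mL solution) for 2 h at 37 °C, then cells lysed in isopropanol/0.1 M HCl/5% Triton X-100. Read at 570 nm minus 690 nm. Viability expressed as % of vehicle; IC50 derived where reached. At least four independent experiments.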

HepG2 [6] = test: Cytotoxicity against human HepG2 cells incubated for 24 hrs by MTT assay; format: functional, cell-based; conditions: HepG2, 24 h
Procedure, shortened: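 HepG2 cells in DMEM with 10% FBS, seeded at 15 × 10³ cells/well and attached overnight. Exposed for 24 h to serial dilutions prepared from DMSO stocks, final DMSO ≤1%. Then given fresh medium with 0.5 mg/mL MTT for 1 h at 37 °C. Formazan dissolved in DMSO and read at 570 nm. IC50 from 4-parameter nonlinear regression; three independent experiments in triplicate, mean ± SD.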

[7] = test system: Mycobacterium tuberculosis; test: Antimycobacterial activity against MDR clinical isolate Mycobacterium tuberculosis 9449/2007 assessed as inhibition of mycobacterial growth measured after 14 to 21 days of incubation by Sulas semisynthetic medium based assay; format: functional; conditions: time 14-21 day
Procedure, shortened: (§5)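 Clinical MDR/XDR M. tuberculosis isolates were tested by the Sula's semisynthetic medium micromethod. Compounds in DMSO at 1000 to 0.5 μmol/L, in twofold-type steps. Incubation at 37 °C, read at 14 and 21 days. MIC99 is the lowest concentration inhibiting >99% of growth. Drug resistance or susceptibility of each isolate is to amikacin, clofazimine, gentamicin, ofloxacin, streptomycin and the others listed.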

Mycobacterium avium [8] = test: Antitubercular activity against Mycobacterium avium CNCTC My 330/88 assessed as inhibition of bacterial growth measured after 14 days of incubation by Sulas semisynthetic medium based assay; format: functional; conditions: CNCTC My 330/88, 336 h, time 14 day; procedure, shortened: as §2
[9] = Stability in human plasma assessed as compound remaining at 1 uM incubated for 15 to 120 mins by LC-MS analysis; format: ADME, cell-free; conditions: time 15-120 min, read-out: Stability
Procedure, shortened: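 Stopped with acetonitrile containing internal standard and centrifuged at 12,000 rpm for 5 min at 4 °C. Supernatant analysed by LC-MS in positive mode. % remaining taken from compound/IS peak-area ratios at 120 versus 0 min.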

H9c2 [10] = test: Cytotoxicity against rat H9c2 cells assessed as cell viability incubated for 72 hrs by MTT spectrophotometric analysis; format: functional, cell-based; conditions: H9c2, 72 h; procedure, shortened: as §4
[11] = test system: Mycobacterium tuberculosis; test: Antitubercular activity against Mycobacterium tuberculosis CNCTC My 331/88 (H37Rv) assessed as inhibition of bacterial growth measured after 14 days of incubation by Sulas semisynthetic medium based assay; format: functional; conditions: 336 h, time 14 day
Procedure, shortened: (§6)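 Micromethod MIC in Sula's semisynthetic medium. MIC is the lowest concentration inhibiting >99% of the mycobacterial population. Isoniazid was the standard drug.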

Pseudomonas aeruginosa = test: Antibacterial activity against multidrug-resistant Pseudomonas aeruginosa A1245 assessed as inhibition of bacterial growth incubated for 24 to 48 hrs by microdilution broth method; format: functional, organism-based; conditions: time 24-48 hrs; procedure, shortened: as §3
H9c2 [12] = test: Cytotoxicity against rat H9c2 cells assessed as cell viability at 50 uM incubated for 72 hrs by MTT spectrophotometric analysis relative to control; format: functional; conditions: read-out: Activity; procedure, shortened: as §4
HepG2 [13] = test: Cytotoxicity against human HepG2 cells assessed as cell viability incubated for 72 hrs by MTT spectrophotometric analysis; format: functional, cell-based; conditions: HepG2, 72 h; procedure, shortened: as §4
[14] = test system: Mycobacterium tuberculosis; test: Antitubercular activity against Mycobacterium tuberculosis CNCTC My 331/88 (H37Rv) assessed as inhibition of bacterial growth measured after 21 days of incubation by Sulas semisynthetic medium based assay; format: functional; conditions: 504 h, time 21 day; procedure, shortened: as §6
Mycobacterium kansasii [15] = test: Antitubercular activity against Mycobacterium kansasii CNCTC My 235/80 assessed as inhibition of bacterial growth measured after 14 days of incubation by Sulas semisynthetic medium based assay; format: functional; conditions: CNCTC My 235/80, 336 h, time 14 day; procedure, shortened: as §1
[16] = test system: Mycobacterium tuberculosis; test: Antimycobacterial activity against XDR clinical isolate Mycobacterium tuberculosis 7357/1998 assessed as inhibition of mycobacterial growth measured after 14 to 21 days of incubation by Sulas semisynthetic medium based assay; format: functional; conditions: time 14-21 day; procedure, shortened: as §5
[17] = test system: Mycobacterium tuberculosis; test: Antimycobacterial activity against MDR clinical isolate Mycobacterium tuberculosis PRAHA 4 assessed as inhibition of mycobacterial growth measured after 14 to 21 days of incubation by Sulas semisynthetic medium based assay; format: functional; conditions: time 14-21 day; procedure, shortened: as §5
[18] = test system: Mycobacterium tuberculosis; test: Antimycobacterial activity against MDR clinical isolate Mycobacterium tuberculosis PRAHA 1 assessed as inhibition of mycobacterial growth measured after 14 to 21 days of incubation by Sulas semisynthetic medium based assay; format: functional; conditions: time 14-21 day; procedure, shortened: as §5
[19] = test system: Mycobacterium tuberculosis; test: Antimycobacterial activity against XDR clinical isolate Mycobacterium tuberculosis 234/2005 assessed as inhibition of mycobacterial growth measured after 14 to 21 days of incubation by Sulas semisynthetic medium based assay; format: functional; conditions: time 14-21 day; procedure, shortened: as §5

Compound | Activity (Klebsiella pneumoniae) | half-life at 3 µM [1] [min] | MIC99 (Mycobacterium kansasii [2]) [µM] | MIC99 (Mycobacterium avium [3]) [µM] | Activity (Enterococcus faecium) | microsomal CLint at 3 µM [4] [µL/min/mg] | viability at 50 µM (HepG2 [5]) [%] | IC50 (HepG2 [6]) [µM] | MIC99 [7] [µM] | MIC99 (Mycobacterium avium [8]) [µM] | remaining at 1 µM [9] [%] | IC50 (H9c2 [10]) [µM] | MIC99 [11] [µM] | Activity (Pseudomonas aeruginosa) | viability at 50 µM (H9c2 [12]) [%] | IC50 (HepG2 [13]) [µM] | MIC99 [14] [µM] | MIC99 (Mycobacterium kansasii [15]) [µM] | MIC99 [16] [µM] | MIC99 [17] [µM] | also measured
CCNc1nc(N2CCOCC2)nc2ncn(Cc3ccc4ccccc4c3)c12 | inactive | 51.3 | 8 (≈ 3.11 µg/mL) | 250 (≈ 97.1 µg/mL) | inactive | 27 | 66.9 | 63.9 | 2 (≈ 0.777 µg/mL) | 250 (≈ 97.1 µg/mL) | 95.5 | > 50 | 1 (≈ 0.388 µg/mL) | inactive | 88 | > 50 | 1 (≈ 0.388 µg/mL) | 8 (≈ 3.11 µg/mL) |  |  | 
CCOc1nc(N2CCOCC2)nc2ncn(Cc3ccc4ccccc4c3)c12 | inactive | 56.8 | 16 (≈ 6.23 µg/mL) | > 500 | inactive | 24.4 | 23.5 | 43.5 | 2 (≈ 0.779 µg/mL) | > 500 | 99.6 | > 50 | 1 (≈ 0.389 µg/mL) | inactive | 94.8 | 33.1 | 2 (≈ 0.779 µg/mL) | 16 (≈ 6.23 µg/mL) |  |  | 
c1ccc2cc(Cn3cnc4nc(N5CCOCC5)nc(NC5CCC5)c43)ccc2c1 | inactive | 37.9 | 8 (≈ 3.32 µg/mL) | 500 (≈ 207 µg/mL) | Active | 36.6 |  | 33 | 4 (≈ 1.66 µg/mL) | 250 (≈ 104 µg/mL) | 97.5 |  | 2 (≈ 0.829 µg/mL) | inactive |  |  | 4 (≈ 1.66 µg/mL) | 8 (≈ 3.32 µg/mL) | 8 (≈ 3.32 µg/mL) | 4 (≈ 1.66 µg/mL) | MIC99 [18]: 4 µM (≈ 1.66 µg/mL); MIC99 [19]: 8 µM (≈ 3.32 µg/mL)
Nc1nc(N2CCOCC2)nc2ncn(Cc3ccc4ccccc4c3)c12 | inactive | 82.5 | 16 (≈ 5.77 µg/mL) | > 500 | inactive | 16.8 | 77 | > 125 | 2 (≈ 0.721 µg/mL) | > 500 | 103 | > 50 | 1 (≈ 0.36 µg/mL) | inactive | 91.7 | > 50 | 2 (≈ 0.721 µg/mL) | 16 (≈ 5.77 µg/mL) |  |  | 
c1ccc(CNc2nc(N3CCOCC3)nc3ncn(Cc4ccc5ccccc5c4)c23)cc1 | inactive | 19.3 | 8 (≈ 3.6 µg/mL) | 64 (≈ 28.8 µg/mL) | inactive | 72.1 |  | 33.8 | 4 (≈ 1.8 µg/mL) | 64 (≈ 28.8 µg/mL) | 99.2 |  | 2 (≈ 0.901 µg/mL) | inactive |  |  | 4 (≈ 1.8 µg/mL) | 4 (≈ 1.8 µg/mL) | 4 (≈ 1.8 µg/mL) | 4 (≈ 1.8 µg/mL) | MIC99 [18]: 4 µM (≈ 1.8 µg/mL); MIC99 [19]: 4 µM (≈ 1.8 µg/mL)
